Drawing on ChEMBL document CHEMBL1154750 (J Med Chem, 2010), this text covers inhibition for one molecule.

In this test the target is Neuraminidase (Influenza A virus) (UniProt B4URF0). As to the kind of experiment: Inhibition of oseltamivir-resistant Influenza Virus A/342/0 (H1N1) neuraminidase at 52.5 uM. The gist of the method:
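Human oseltamivir-resistant H1N1 NA tested at a single 52.5 μM concentration in the NA-Star chemiluminescent assay. Compound and virus dilution were held 20 min at 37 C, then substrate (1:500) was added for 30 min at room temperature. Value given as percent inhibition relative to six untreated virus controls.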

Sequence of Neuraminidase (Influenza A virus) (B4URF0 as listed by the source): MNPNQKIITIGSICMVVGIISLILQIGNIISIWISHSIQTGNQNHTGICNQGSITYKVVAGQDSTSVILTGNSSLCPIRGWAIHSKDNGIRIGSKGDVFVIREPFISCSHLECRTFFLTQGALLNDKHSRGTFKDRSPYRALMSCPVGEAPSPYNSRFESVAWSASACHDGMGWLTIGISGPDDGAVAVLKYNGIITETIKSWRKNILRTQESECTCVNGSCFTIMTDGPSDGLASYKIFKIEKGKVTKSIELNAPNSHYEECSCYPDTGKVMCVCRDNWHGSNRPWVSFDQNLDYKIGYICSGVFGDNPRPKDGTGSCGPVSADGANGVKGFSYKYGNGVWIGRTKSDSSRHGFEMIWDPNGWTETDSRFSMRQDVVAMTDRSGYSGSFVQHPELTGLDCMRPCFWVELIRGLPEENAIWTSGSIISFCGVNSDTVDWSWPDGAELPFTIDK

In the case of `O=C(CCc1ccccc1)C[C@@H]1C[C@@H](c2ccccc2)c2c(cc(/C=C/c3ccccc3)oc2=O)O1` [KATSUMADAIN A], the inhibition (in general, how much of the control response was suppressed) was determined as 45.9%.
